Experimental data as given in article PMC7568475 (Nature metabolism, 2020).
Where no end group is shown, it is not given here.

Key:
human islets [1] = assay: Viability of human islets; format: cell-based
How it was run: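 Human islets were cultured in PIM(S) with 5% human A/B serum and infected for PC knockdown 24 h before treatment, 72 h in total. Medium carried 1 mM argininosuccinate; cytokines were TNF-α 10, IL-1β 10 and IFNγ 100 ng/ml. AnnexinV/7AAD flow cytometry was run 48 h after cytokines. Positive cells lay ≥2 s.d. outside unstained sample means.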

human islets [2] = assay: Steady state urea quantification by GC-MS, human islets; format: cell-based
GLS = GLS activity readout; format: cell-based; settings: islets, readout of GLS activity, n=2 human donors
human islets [3] = assay: NO levels by flow cytometry; format: cell-based
How it was run: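 Islets were held 72 h in 33 mM versus 5.8 mM glucose. NO was read 24 h after cytokine treatment. For each replicate, 50 islets were dispersed in accutase at 37 °C, rinsed in PBS, and stained with DAF-FM 30 min at 37 °C. Mean FITC intensity by flow cytometry was normalized to PBS control set to 1.0.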

human islets [4] = assay: 15N2-arginine tracer study in human islets; format: cell-based; settings: 15N2(guanidino)-L-arginine 72 h, cytokines 24 h, n=4 donors
How it was run: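 Human islets (150 in 2 ml) incubated 72 h with 15N2(guanidino)-L-arginine at 200 mg/L in RPMI with 5.5 mM glucose and 5% human A/B serum. Cytokine mix: TNF-α 10 ng/ml, IL-1β 10 ng/ml, IFNγ 100 ng/ml. Mass isotopomer distributions were corrected for natural abundance, normalized to tracer uptake, and expressed relative to PBS control set to 1.0.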

[5] = test system: β-cells in human islet grafts; assay: β-cell death in human islet grafts; format: in vivo; settings: donor islets pre-treated before transplantation; grafts excised day 2
How it was run: (§1)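 Donor islets were pre-treated overnight at 37 °C with vehicle (1% DMSO), 5 µM compound, or 5 µM plus 1 mM PAA. Medium was RPMI uptake medium with 11 mM glucose, 10% serum and 0.1% Tween 80 (pH 6.0). Islets were washed and held 24 h in fresh media. Male NOD-SCID mice (10–12 wk) received single i.p. STZ 200 mg/kg. 500 islets went under the kidney capsule 24–48 h after blood glucose ≥300 mg/dl.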

GK = settings: cited from earlier work
diabetic NOD-SCID mice = format: in vivo, mouse; settings: 500 pre-treated human islets in diabetic NOD-SCID mice, up to 53 days
How it was run: as §1

[6] = target: T1, recombinant human glucokinase (GK, hexokinase IV) (human, UniProt P35557 1-465); assay: ITC
T1 sequence (looked up): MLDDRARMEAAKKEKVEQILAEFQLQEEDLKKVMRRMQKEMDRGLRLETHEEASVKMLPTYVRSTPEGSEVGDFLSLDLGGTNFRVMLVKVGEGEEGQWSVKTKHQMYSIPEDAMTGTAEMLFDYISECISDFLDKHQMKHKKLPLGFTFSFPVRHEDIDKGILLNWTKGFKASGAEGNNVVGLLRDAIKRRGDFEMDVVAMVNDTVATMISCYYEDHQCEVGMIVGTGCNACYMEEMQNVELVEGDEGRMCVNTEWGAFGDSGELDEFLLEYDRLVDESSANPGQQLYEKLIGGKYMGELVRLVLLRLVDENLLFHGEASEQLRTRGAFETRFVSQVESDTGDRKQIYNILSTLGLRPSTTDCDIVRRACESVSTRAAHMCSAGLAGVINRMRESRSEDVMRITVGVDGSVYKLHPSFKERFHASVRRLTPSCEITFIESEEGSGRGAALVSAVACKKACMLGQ

[7] = PC-depleted human islets, cytokines, AS 1 mM, n=4 experiments, 2 donors
[8] = human islets, inflammatory cytokines, AS 1 mM, n=3 donors

Molecule: NC(=NCCC[C@H](N)C(=O)O)N[C@@H](CC(=O)O)C(=O)O [AS, argininosuccinic acid]
- viability with argininosuccinate, PC knockdown (human islets [1]; [7]): protects against inflammation toxicity
- viability with argininosuccinate (human islets [1]; [8]): rescue the viability of human islets undergoing inflammation
- urea levels with argininosuccinate, PC knockdown (human islets [2]; [7]): rescues urea levels
- urea levels, AS dose response (human islets [2]; human islets, 10–200 µM AS): had no effect on urea levels
- urea levels with argininosuccinate (human islets [2]; [8]): sufficient to increase urea levels

Molecule: O=C(Cc1ccccc1)Nc1nnc(CCSCCc2nnc(NC(=O)Cc3ccccc3)s2)s1 [BPTES, Bis-2-(5-phenylacetamido-1,3,4-thiadiazol-2-yl)ethyl sulfide]
- glutamate/glutamine (glu/gln) ratio (GLS): reduce the ratio of glutamate/glutamine
- urea levels with BPTES (human islets [2]; islets, n=2 human donors): does not affect islet urea levels

Molecule: COC[C@H](C)Oc1cc(O[C@@H](C)Cc2ccccc2)cc(C(=O)Nc2ccc(C(=O)O)cn2)c1 [GKA50]
- NO levels (human islets [3]; inflammatory cytokines 24 h, DAF-FM): These differences were further recapitulated with a second, structurally distinct allosteric GKA
- urea levels (human islets [2]; human islets, inflammatory cytokines 24 h): These differences were further recapitulated with a second, structurally distinct allosteric GKA

Molecule: CS(=O)(=O)c1ccc([C@@H](CC2CCCC2)C(=O)Nc2nccs2)cc1 [RO0281675]
- 15N2 enrichment in urea (M+2) / ureagenesis (human islets [4]): ureagenesis was not altered
- β-cell death in islet grafts [5]: ineffective
- effect on GK affinity for glucose, allosteric activation (GK): significantly augments the enzyme’s affinity for glucose
- viability / protection from cytokine-induced death (human islets [1]; human islets, TNF-α, IL-1β and IFNγ 48 h, n=6 donors (Fig. 1c)): does not protect human islets from cytokine-induced death
- hyperglycemia reversal (blood glucose) (diabetic NOD-SCID mice): ineffective

Molecule: OC[C@H]1OC(O)[C@H](O)[C@@H](O)[C@@H]1O (some centres unmarked) [glucose]
- NO levels, glucotoxicity (human islets [3]; 33 mM glucose 72 h vs 5.8 mM glucose): enhances NO levels
- urea levels, glucotoxicity (human islets [2]; human islets, 33 mM glucose 72 h vs 5.8 mM glucose): reduces urea

Molecule: NLWAAQRYGRELRRMDDEFVDSFKK (staple (positions not given here); not fully specified) [BAD BH3 SAHBA SD (hydrocarbon stapled peptide modeled after the phospho-BAD BH3 helix)]
- stoichiometry N [6]: 1
